The source made the active and inactive calls. The calls are words filed in the database; no cut-off is given here.
What was measured:
[1] = Binding affinity to beta-lactamase VIM-2 expressed in Escherichia coli BL21(DE3) assessed as association constant at 25 degC by isothermal titration calorimetry
Outline: (§1)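 VIM-2 (19 μM) in 10 mM HEPES-NaOH, 0.15 M NaCl, 50 μM ZnSO4, pH 7.5, DMSO matched to ligand (1-2% final). One 0.5 μl then 19 × 2 μl injections of compound (200-400 μM), 150 s apart, 25 °C. Buffer dilution heats subtracted; nonlinear least-squares fit for n, Ka, ΔH; compound concentration adjusted in fitting so n ≈ 1.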

[2] = Binding affinity to beta-lactamase VIM-2 expressed in Escherichia coli BL21(DE3) assessed as dissociation constant at 25 degC by isothermal titration calorimetry; outline: as §1
[3] = Binding affinity to beta-lactamase VIM-2 expressed in Escherichia coli BL21(DE3) assessed as change in entropy at 25 degC by isothermal titration calorimetry; outline: as §1
[4] = Inhibition of beta-lactamase VIM-2 (unknown origin) expressed in Escherichia coli LZ2310 assessed as potentiation of cefoxitin antibacterial activity by measuring cefoxitin induced diameter of inhibition zone at 40 uM incubated for 18 hrs by disk diffusion method (reference value: 14 mm)
Outline: (§2)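 Efflux-deficient E. coli LZ2310 (NorE, MdfA, AcrA knocked out) carrying pLB-II with the cloned MBL gene. Mueller-Hinton, CLSI disk diffusion; antibiotic disks (30 µg cefoxitin for VIM-2, 10 µg ampicillin for VIM-4, 30 µg ceftazidime for NDM-1/IMP-1) loaded with inhibitor in DMSO (≤15 µL). Zone diameter after 18 h, 35 ± 1 °C; DMSO and 220 µg EDTA controls. Triplicate.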

[5] = Binding affinity to beta-lactamase VIM-2 expressed in Escherichia coli BL21(DE3) assessed as Gibbs free energy at 25 degC by isothermal titration calorimetry; outline: as §1
[6] = Binding affinity to beta-lactamase VIM-2 expressed in Escherichia coli BL21(DE3) assessed as change in enthalpy at 25 degC by isothermal titration calorimetry; outline: as §1
[7] = Inhibition of beta-lactamase CphA (unknown origin) expressed in Escherichia coli BL21(DE3) using imipenem as substrate by measuring substrate hydrolysis by spectrophotometric analysis
Outline: (§3)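 Enzyme 0.2–0.8 nM in 15 mM cacodylate pH 6.5, no added zinc, pre-incubated 30 min at 21 °C with inhibitor (100 μM screen). Imipenem substrate added from 10 mM stock; hydrolysis at 300 nm, 30 °C. Residual activity vs three uninhibited samples; Ki (1–100 μM inhibitor) by Hanes linearization, competitive model. Triplicate.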

[8] = Inhibition of beta-lactamase IMP-1 (unknown origin) expressed in Escherichia coli BL21(DE3) using imipenem as substrate by measuring substrate hydrolysis at 200 uM by spectrophotometric analysis
Outline: (§4)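 Purified enzyme (overproduced in E. coli BL21(DE3), pET-9a; ion-exchange and gel filtration), 1-70 nM final. Reporter substrate 150 μM imipenem, read at 300 nm, 30 °C, 50 mM HEPES pH 7.5. Single-point screen at 100 or 200 μM; Ki from v0/vi vs [I] (0.5–1,000 μM final) assuming competitive inhibition, or Dixon plot. Triplicate.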

[9] = Inhibition of beta-lactamase IMP-1 (unknown origin) expressed in Escherichia coli BL21(DE3) using imipenem as substrate by measuring substrate hydrolysis at 100 uM by spectrophotometric analysis; outline: as §4
[10] = Inhibition of beta-lactamase VIM-4 (unknown origin) expressed in Escherichia coli LZ2310 assessed as potentiation of ampicillin antibacterial activity by measuring ampicillin induced diameter of inhibition zone at 40 uM incubated for 18 hrs by disk diffusion method (reference value: 6 mm); outline: as §2
[11] = Inhibition of beta-lactamase NDM1 (unknown origin) expressed in Escherichia coli BL21(DE3) using cefotaxime/nitrocefin as substrate by measuring substrate hydrolysis by spectrophotometric analysis
Outline: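 His-tagged enzyme from E. coli BL21(DE3) pET-15b, affinity-purified, 1-70 nM final. Reporter substrate 120 μM cefotaxime (260 nm) or 100 μM nitrocefin (482 nm), 30 °C, 50 mM HEPES pH 7.5. Inhibitor 0.5–1,000 μM final; competitive Ki from v0/vi vs [I] slope or Dixon plot. Triplicate.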

[12] = Inhibition of beta-lactamase VIM2 (unknown origin) expressed in Escherichia coli BL21(DE3) using imipenem as substrate by measuring substrate hydrolysis by spectrophotometric analysis; outline: as §4
[13] = Inhibition of beta-lactamase VIM4 (unknown origin) expressed in Escherichia coli BL21(DE3) using imipenem as substrate by measuring substrate hydrolysis by spectrophotometric analysis; outline: as §4
[14] = Inhibition of beta-lactamase L1 (unknown origin) expressed in Escherichia coli BL21(DE3) using nitrocefin as substrate by measuring substrate hydrolysis preincubated for 30 mins by spectrophotometric analysis
Outline: (§5)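 Enzyme 0.2–0.8 nM in 25 mM HEPES pH 7.5 with 50 μM ZnCl2 final, pre-incubated 30 min at 21 °C with inhibitor (100 μM screen). Nitrocefin 100 μM final, read at 482 nm, 30 °C. Residual activity vs three uninhibited samples; Ki (1–100 μM inhibitor) from Hanes linearization, competitive model. Triplicate.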

[15] = Inhibition of beta-lactamase CphA (unknown origin) expressed in Escherichia coli BL21(DE3) using imipenem as substrate by measuring substrate hydrolysis at 100 uM by spectrophotometric analysis; outline: as §3
[16] = Inhibition of beta-lactamase VIM4 (unknown origin) expressed in Escherichia coli BL21(DE3) using imipenem as substrate by measuring substrate hydrolysis at 100 uM by spectrophotometric analysis; outline: as §4
[17] = Inhibition of beta-lactamase L1 (unknown origin) expressed in Escherichia coli BL21(DE3) using nitrocefin as substrate by measuring substrate hydrolysis at 100 uM preincubated for 30 mins by spectrophotometric analysis; outline: as §5
[18] = Inhibition of beta-lactamase VIM4 (unknown origin) expressed in Escherichia coli BL21(DE3) using imipenem as substrate by measuring substrate hydrolysis at 200 uM by spectrophotometric analysis; outline: as §4
[19] = Inhibition of beta-lactamase CphA (unknown origin) expressed in Escherichia coli BL21(DE3) using imipenem as substrate by measuring substrate hydrolysis at 200 uM by spectrophotometric analysis
[20] = Inhibition of beta-lactamase NDM1 (unknown origin) expressed in Escherichia coli BL21(DE3) using cefotaxime/nitrocefin as substrate by measuring substrate hydrolysis at 100 uM by spectrophotometric analysis
[21] = Inhibition of beta-lactamase L1 (unknown origin) expressed in Escherichia coli BL21(DE3) using nitrocefin as substrate by measuring substrate hydrolysis at 200 uM preincubated for 30 mins by spectrophotometric analysis
[22] = Inhibition of beta-lactamase NDM-1 (unknown origin) expressed in Escherichia coli LZ2310 assessed as potentiation of ceftazidime antibacterial activity by measuring ceftazidime induced diameter of inhibition zone at 40 uM incubated for 18 hrs by disk diffusion method (reference value: 15 mm); outline: as §2
[23] = Inhibition of beta-lactamase NDM1 (unknown origin) expressed in Escherichia coli BL21(DE3) using cefotaxime/nitrocefin as substrate by measuring substrate hydrolysis at 200 uM by spectrophotometric analysis
[24] = target: Hydroxyacylglutathione hydrolase (Homo sapiens); assay: Inhibition of human Glyoxalase II expressed in Escherichia coli BL21 (DE3)
[25] = Inhibition of beta-lactamase VIM2 (unknown origin) expressed in Escherichia coli BL21(DE3) using imipenem as substrate by measuring substrate hydrolysis at 100 uM by spectrophotometric analysis; outline: as §4
[26] = Inhibition of beta-lactamase IMP-1 (unknown origin) expressed in Escherichia coli BL21(DE3) using imipenem as substrate by measuring substrate hydrolysis by spectrophotometric analysis; outline: as §4
[27] = Inhibition of beta-lactamase IMP-1 (unknown origin) expressed in Escherichia coli LZ2310 assessed as potentiation of ceftazidime antibacterial activity by measuring ceftazidime induced diameter of inhibition zone at 40 uM incubated for 18 hrs by disk diffusion method (reference value: 9 mm); outline: as §2
[28] = Inhibition of beta-lactamase VIM2 (unknown origin) expressed in Escherichia coli BL21(DE3) using imipenem as substrate by measuring substrate hydrolysis at 200 uM by spectrophotometric analysis; outline: as §4

Ka [1]	-TdeltaS [3] [kcal/mol]	inhibition zone (IZ) [4] [mm]	deltaG [5] [kcal/mol]	deltaH [6] [kcal/mol]	inhibition [8]	inhibition [9]	inhibition zone (IZ) [10] [mm]	inhibition [15]	inhibition [16]	inhibition [17]	inhibition [19]	inhibition [20]	inhibition [23]	inhibition [25]	Compound	Kd [2] [nM]	Ki [7] [nM]	Ki [12] [nM]	Ki [13] [nM]	Ki [14] [nM]	further results
2.6 10^6/M	2.4	14	-8.7	-6.3	inactive	inactive	6	–	–	–	–	–	–	–	COc1ccc(O)c(-c2n[nH]c(=S)n2/N=C/c2ccccc2C(=O)O)c1	389	13000	700	500	9000	Ki [11]: 27000 nM
–	–	–	–	–	–	35%	–	inactive	inactive	35%	inactive	–	–	–	Oc1ccc(/C=N/n2c(CC(c3ccccc3)c3ccccc3)n[nH]c2=S)c(O)c1	–	–	–	–	–	inhibition [18]: inactive
3.1 10^6/M	-1.6	–	-8.8	-10.4	inactive	inactive	–	–	–	inactive	–	45%	–	–	Oc1ccc(/C=N/n2c(-c3cccc(Br)c3)n[nH]c2=S)c(O)c1	323	–	620	13000	–	inhibition [21]: inactive
–	–	–	–	–	–	67%	–	inactive	63%	54%	inactive	–	–	–	Oc1ccc(/C=N/n2c(-c3ccc(Cl)cc3)n[nH]c2=S)c(O)c1	–	–	–	–	–	inhibition zone (IZ) [22]: 15 mm; Ki [11]: 3100 nM
–	–	14	–	–	–	–	6	–	–	–	–	inactive	inactive	–	Cc1ccccc1-c1n[nH]c(=S)n1/N=C/c1ccc(O)cc1O	–	62000	7000	400	31000	IC50 [24]: 19000 nM
–	–	–	–	–	–	41%	–	inactive	38%	inactive	inactive	inactive	inactive	62%	Cc1ccccc1-c1n[nH]c(=S)n1/N=C/c1ccccc1O	–	–	–	–	–	inhibition [21]: inactive
–	–	–	–	–	–	–	6	inactive	–	–	inactive	–	–	inactive	S=c1[nH]nc(-c2cc(Cl)cc(Cl)c2)n1/N=C/c1ccc(OCc2ccccc2)cc1	–	–	–	600	18000	Ki [26]: 100 nM; inhibition zone (IZ) [27]: 9 mm; inhibition [28]: inactive
3.4 10^6/M	-2.1	14	-7.5	-9.6	inactive	inactive	6	–	–	31%	–	inactive	inactive	–	Oc1ccc(/C=N/n2c(-c3ccccc3O)n[nH]c2=S)c(O)c1	2980	6000	2000	500	–	–
1.2 10^6/M	4.3	14	-8.2	-3.1	–	53%	6	–	–	–	–	–	–	–	O=C(O)c1ccccc1/C=N/n1c(-c2cc(Cl)cc(Cl)c2)n[nH]c1=S	863	4000	3000	800	3000	Ki [11]: 30000 nM
–	–	–	–	–	–	60%	–	inactive	inactive	inactive	inactive	inactive	inactive	inactive	S=c1[nH]nc(-c2ccccc2)n1/N=C/c1ccccc1	–	–	–	–	–	inhibition [21]: inactive; inhibition [18]: inactive; inhibition [28]: inactive
–	–	–	–	–	inactive	inactive	–	inactive	62%	inactive	inactive	–	60%	inactive	O=C(O)c1ccccc1/C=N/n1c(-c2ccccn2)n[nH]c1=S	–	–	–	–	–	inhibition [21]: inactive; inhibition [28]: inactive
7.7 10^6/M	-1.1	14	-8	-9.1	–	45%	6	39%	–	–	–	–	–	–	Cc1ccccc1-c1n[nH]c(=S)n1/N=C/c1ccc(O)c(C(=O)O)c1	1300	–	2000	1400	13000	–
–	–	–	–	–	–	–	6	–	–	–	–	inactive	inactive	inactive	Cc1ccccc1-c1n[nH]c(=S)n1/N=C/c1ccc(OCc2ccccc2)cc1	–	22000	–	2100	12000	Ki [26]: 300 nM; inhibition zone (IZ) [27]: 9 mm; inhibition [28]: inactive; IC50 [24]: 5900 nM
